According to article PMC10500652 (ACS Omega, 2023):

Assays:
[1] = Solubility; format: physicochemical
[2] = Molar conductivity measurement; format: physicochemical; conditions: for molar conductance ^M in 10% DMSO: 10% aqueous DMSO; for molar conductance ^M in DMSO: pure DMSO
Procedure, shortened: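 Conductivity of test compound at 3 × 10^-5 M in DMSO and in aqueous DMSO, measured with a conductivity meter of cell constant 1.0 cm^-1.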

[3] = tested on: U87MG; assay: MTT cytotoxicity assay, U87MG; format: cell-based, human; conditions: for selectivity factor U87MG: ratio of IC50 HEK-293 / U87MG; for IC50: read-out: IC50 U87MG, MTT, 48 h incubation
Procedure, shortened: (§1)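 Cells kept in DMEM with 10% FBS, 1% nonessential amino acids and 1% antibiotic-antimycotic at 37 °C, 95% humidity, CO2, and trypsinised at 80% confluence. Seeded 1 × 10^4 cells/well, grown 24 h, then exposed to test compound. MTT read-out at 570 nm, in triplicate. % growth inhibition = 100 − (AD × 100/AB), against vehicle wells.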

[4] = tested on: Ct-DNA; assay: Ethidium bromide displacement; format: binding, calf; conditions: for KSV, Stern–Volmer quenching constant: EtBr–Ct-DNA adduct
Procedure, shortened: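 EtBr–Ct-DNA adduct (EtBr 8 μM) titrated with test compound at 5–60 μM; drop in EtBr emission followed. KSV from linear Stern–Volmer fit of I0/I vs [complex]. Kapp from the concentration giving 50% quenching: Kapp × [compound]50 = KEtBr × [EtBr], with KEtBr 1.0 × 10^7 M^-1.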

[5] = tested on: Ct-DNA; assay: Ct-DNA binding by UV absorption titration; set-up: species or system calf; conditions: on titration with Ct-DNA, Tris-HCl/NaCl buffer
Procedure, shortened: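 UV absorbance titration: Ct-DNA (purity checked by OD 260/280) added stepwise from stock to test compound held fixed at 20 μM in 5 mM Tris-HCl/50 mM NaCl. Intrinsic binding constant Kb from slope/intercept of linear fit. Hypochromicity %H = (A0 − AF)/A0 × 100, AF taken when absorbance stops changing.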

[6] = tested on: HEK293; assay: MTT cytotoxicity assay, HEK293; format: cell-based, human; conditions: read-out: IC50 HEK293, 48 h incubation, normal cell line
Procedure, shortened: as §1

[7] = Fluorescence quantum yield; format: physicochemical; conditions: relative to quinine sulfate; 0.1% DMSO buffer solution, pH 7.2
Procedure, shortened: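 Relative emission quantum yield against quinine sulfate in H2SO4 (excitation 350 nm, emission 452 nm, ΦR 0.50). Calculated from integrated emission peak area, absorbance at λmax and refractive indices of sample and reference solvents.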

[8] = tested on: HeLa; assay: MTT cytotoxicity assay, HeLa; format: cell-based, human; conditions: for selectivity factor HeLa: ratio of IC50 HEK-293 / HeLa; for IC50: read-out: IC50 HeLa, MTT, 48 h incubation
Procedure, shortened: as §1

[9] = target: BSA (Bos taurus, UniProt P02769); assay: BSA binding, tryptophan emission quenching; set-up: species or system bovine; conditions: for KBSA, Stern–Volmer quenching constant: BSA fluorescence at 340 nm; for K, binding constant with BSA / n, number of binding sites: Scatchard plot; for kq, quenching rate constant: from KBSA and τ0 = 1 × 10^–8 s
Sequence of BSA (P02769 25-607): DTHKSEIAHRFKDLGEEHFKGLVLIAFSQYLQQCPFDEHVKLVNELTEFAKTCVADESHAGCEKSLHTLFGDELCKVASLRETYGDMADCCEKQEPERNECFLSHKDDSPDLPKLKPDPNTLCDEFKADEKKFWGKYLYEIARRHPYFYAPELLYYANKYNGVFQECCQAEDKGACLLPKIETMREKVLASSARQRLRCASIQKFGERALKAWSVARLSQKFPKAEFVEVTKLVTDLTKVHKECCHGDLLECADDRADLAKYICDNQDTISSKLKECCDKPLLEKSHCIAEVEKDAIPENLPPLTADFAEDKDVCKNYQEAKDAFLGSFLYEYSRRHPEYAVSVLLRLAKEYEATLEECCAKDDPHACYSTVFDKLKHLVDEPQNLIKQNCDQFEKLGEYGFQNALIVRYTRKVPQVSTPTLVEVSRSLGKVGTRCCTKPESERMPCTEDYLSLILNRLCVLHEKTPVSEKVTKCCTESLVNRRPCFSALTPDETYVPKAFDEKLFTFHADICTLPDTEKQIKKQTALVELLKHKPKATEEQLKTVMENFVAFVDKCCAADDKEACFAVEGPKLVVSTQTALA
Procedure, shortened: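 BSA prepared at 2 × 10^-6 M in Tris-HCl/NaCl buffer and titrated with increasing amounts of aqueous test compound. Mixed gently 5 min after each addition; tryptophan emission read at 340 nm with excitation at 295 nm. KBSA from Stern–Volmer plot of I0/I vs [complex]; kq = KBSA/τ0 with τ0 1 × 10^-8. K and n from log((I0−I)/I) vs log[Q].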

[10] = tested on: MCF-7; assay: MTT cytotoxicity assay, MCF-7; format: cell-based, human; conditions: for selectivity factor MCF-7: ratio of IC50 HEK-293 / MCF-7; for IC50: read-out: IC50 MCF 7, MTT, 48 h incubation
Procedure, shortened: as §1

[11] = tested on: Ct-DNA; conditions: value reported in the literature; cited from earlier work
[12] = Lipophilicity, n-octanol/water partition coefficient by shake-flask method; format: physicochemical; conditions: UV detection
Procedure, shortened: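 Shake-flask partition: test compound dissolved in octanol/water and shaken 24 h. Phases separated by settling over 30 min or centrifuging 5000 rpm for 20 min, collected without cross-contamination. Compound in each phase quantified by UV-vis at room temperature. log Po/w = log([octanol]/[aqueous]); mean of three independent experiments.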

[13] = tested on: MCF-7 cells; assay: Cell cycle analysis; format: cell-based, human; conditions: 8 μM, 24 h
Procedure, shortened: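 MCF-7 cells (1 × 10^6) grown 24 h, exposed to test compound in medium 24 h, then harvested by centrifugation. Fixed at 4 °C overnight and washed twice with cold PBS. Stained 15 min in the dark with 0.05 mg/ml PI plus 0.05 mg/ml RNaseA in sheath fluid. DNA content measured by flow cytometry to give percentage of cells in each cycle phase.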

[14] = tested on: MCF-7 cells; assay: Apoptosis, Annexin V FITC/PI assay; format: cell-based, human; conditions: 15 μM, 24 h

With “[(η^5-Cp*)Ir^IIICl(K^2-N,N-2(2-(4-(4-(Pyridin-2-yl)-1H-1,2,3-triazol-1-yl)butoxy)phenyl)benzo[d]thiazole)]Cl [Complex 7b]” the “solubility in water / aqueous medium” value [1] was “very good solubility in aqueous medium”, the “molar conductance ^M in 10% DMSO” value [2] was 26 S cm^2 mol^–1 and the “molar conductance ^M in DMSO” value [2] was 5 S cm^2 mol^–1. For the same compound, the “selectivity factor U87MG” value [3] was 1, the IC50 [3] was > 100 µM and the “Kapp, apparent DNA-binding constant” value ([4]; 50% quenching, [EtBr] = 8 μM, [DNA] = 120 μM) was 0.14 × 10^7 M^–1. For the same compound, the “KSV, Stern–Volmer quenching constant” value [4] was 4 × 10^3 M^–1, the “Δε, change in molar absorptivity” value [5] was 46.66% and the IC50 [6] was > 100 µM. For the same compound, the “quantum yield (ϕf)” value [7] was 0.0004, the “selectivity factor HeLa” value [8] was 6.31 and the IC50 [8] was 15.8 ± 0.7 µM. The “KBSA, Stern–Volmer quenching constant” value [9] was 0.201 × 10^6 M^–1, the “K, binding constant with BSA” value [9] was 0.057 × 10^6 M^–1 and the “n, number of binding sites” value [9] was 1.33. The “kq, quenching rate constant” value [9] was 2.01 × 10^13 M^–1 s^–1, the “selectivity factor MCF-7” value [10] was 2.45 and the IC50 [10] was 40.9 ± 1.8 µM.
For `CC[n+]1c(-c2ccccc2)c2cc(N)ccc2c2ccc(N)cc21` [EtBr, Ethidium bromide], the “KEtBr, binding constant of EtBr to DNA” value [11] is listed as 1.0 × 10^7 M^–1.
In the case of “[Re^I(CO)3Cl(K^2-N,N-2-(2-(4-(4-(Pyridin-2-yl)-1H-1,2,3-triazol-1-yl)butoxy)phenyl)benzo[d]thiazole)] [Complex 7c]”, the “solubility in water / aqueous medium” value [1] is reported as “poor solubility in water”, the “molar conductance ^M in 10% DMSO” value [2] is reported as 22 S cm^2 mol^–1 and the “molar conductance ^M in DMSO” value [2] is reported as 9 S cm^2 mol^–1. For the same compound, the “selectivity factor U87MG” value [3] was 1.31, the IC50 [3] was 76 ± 3.5 µM and the “KSV, Stern–Volmer quenching constant” value [4] was 8.2 × 10^3 M^–1. For the same compound, the “Δε, change in molar absorptivity” value [5] was 27.12%, the IC50 [6] was > 100 µM and the “quantum yield (ϕf)” value [7] was 0.0140. The “log Po/w (n-octanol/water partition coefficient)” value [12] was 0.3180, the “selectivity factor HeLa” value [8] was 5.15 and the IC50 [8] was 19.4 ± 0.19 µM. For the same compound, the “KBSA, Stern–Volmer quenching constant” value [9] was 0.296 × 10^6 M^–1, the “K, binding constant with BSA” value [9] was 0.087 × 10^6 M^–1 and the “n, number of binding sites” value [9] was 1.21. For the same compound, the “kq, quenching rate constant” value [9] was 2.9 × 10^13 M^–1 s^–1, the “selectivity factor MCF-7” value [10] was 2.44 and the IC50 [10] was 40.9 ± 1.4 µM.
In the case of `COc1cc2c(c(OC)c1OC)-c1ccc(OC)c(=O)cc1[C@@H](NC(C)=O)CC2` [colchicine], the G0/G1 phase cells [13] is reported as 54.11%, the G2/M phase cells [13] is reported as 34.60% and the S phase cells [13] is reported as 8.30%. It also gave a sub-G0 phase cells [13] of 0.64%.
Work on `N.N.[Cl][Pt][Cl]` [cisplatin, cis-diamminedichloroplatinum(II), reference compound] yielded an IC50 [3] of 16.9 ± 2.1 µM, an IC50 [6] of 34.8 µM and an early apoptosis [14] of 12.00%. For the same compound, the late apoptosis [14] was 32.04%, the necrotic cells [14] was 3.12% and the IC50 [8] was 16.4 ± 0.16 µM. The IC50 [10] was 20.1 ± 1.6 µM.
